{"source": "ChEMBL document CHEMBL1687714", "about": "“Genetic analysis of fenhexamid-resistant field isolates of the phytopathogenic fungus Botrytis cinerea” (Antimicrob Agents Chemother, 2008)", "type_in_all_cases": "functional, organism-based", "key": {"[1]": {"system": "Botrytis cinerea", "assay": "Antifungal activity against highly fenhexamid-resistant Botrytis cinerea MK3-9 assessed as inhibition of germ tube elongation after 24 hrs", "conditions": "MK3-9, 24 h"}, "[2]": {"system": "Botrytis cinerea", "assay": "Antifungal activity against highly fenhexamid-resistant Botrytis cinerea MK5-14 assessed as inhibition of germ tube elongation after 24 hrs", "conditions": "MK5-14, 24 h"}, "[3]": {"system": "Botrytis cinerea", "assay": "Antifungal activity against highly fenhexamid-resistant Botrytis cinerea MK5-2 assessed as inhibition of germ tube elongation after 24 hrs", "conditions": "MK5-2, 24 h"}, "[4]": {"system": "Botrytis cinerea", "assay": "Antifungal activity against moderately to slightly fenhexamid-resistant Botrytis cinerea 57 assessed as inhibition of germ tube elongation after 24 hrs", "conditions": "Botrytis cinerea, 57, 24 h"}, "[5]": {"system": "Botrytis cinerea", "assay": "Antifungal activity against moderately to slightly fenhexamid-resistant Botrytis cinerea 202 assessed as inhibition of germ tube elongation after 24 hrs", "conditions": "Botrytis cinerea, 202, 24 h"}, "[6]": {"system": "Botrytis cinerea", "assay": "Antifungal activity against moderately to slightly fenhexamid-resistant Botrytis cinerea 221 assessed as inhibition of germ tube elongation after 24 hrs", "conditions": "Botrytis cinerea, 221, 24 h"}, "[7]": {"system": "Botrytis cinerea", "assay": "Antifungal activity against moderately to slightly fenhexamid-resistant Botrytis cinerea 453a assessed as inhibition of germ tube elongation after 24 hrs"}, "[8]": {"system": "Botrytis cinerea", "assay": "Antifungal activity against moderately to slightly fenhexamid-resistant Botrytis cinerea 453b assessed as inhibition of germ tube elongation after 24 hrs"}, "[9]": {"system": "Botrytis cinerea", "assay": "Antifungal activity against highly fenhexamid-resistant Botrytis cinerea 05-190 assessed as inhibition of mycelium growth measured over 5 days", "conditions": "05-190, 120 h"}, "[10]": {"system": "Botrytis cinerea", "assay": "Antifungal activity against highly fenhexamid-resistant Botrytis cinerea 118 assessed as inhibition of mycelium growth measured over 5 days", "conditions": "Botrytis cinerea, 118, 120 h"}, "[11]": {"system": "Botrytis cinerea", "assay": "Antifungal activity against highly fenhexamid-resistant Botrytis cinerea 214 assessed as inhibition of mycelium growth measured over 5 days", "conditions": "Botrytis cinerea, 214, 120 h"}, "[12]": {"system": "Botrytis cinerea", "assay": "Antifungal activity against highly fenhexamid-resistant Botrytis cinerea 223b assessed as inhibition of mycelium growth measured over 5 days", "conditions": "120 h"}, "[13]": {"system": "Botrytis cinerea", "assay": "Antifungal activity against highly fenhexamid-resistant Botrytis cinerea 379a assessed as inhibition of mycelium growth measured over 5 days", "conditions": "120 h"}, "[14]": {"system": "Botrytis cinerea", "assay": "Antifungal activity against highly fenhexamid-resistant Botrytis cinerea 379b assessed as inhibition of mycelium growth measured over 5 days", "conditions": "120 h"}, "[15]": {"system": "Botrytis cinerea", "assay": "Antifungal activity against highly fenhexamid-resistant Botrytis cinerea 440b assessed as inhibition of mycelium growth measured over 5 days", "conditions": "120 h"}, "[16]": {"system": "Botrytis cinerea", "assay": "Antifungal activity against highly fenhexamid-resistant Botrytis cinerea 506a assessed as inhibition of mycelium growth measured over 5 days", "conditions": "120 h"}, "[17]": {"system": "Botrytis cinerea", "assay": "Antifungal activity against highly fenhexamid-resistant Botrytis cinerea 520a assessed as inhibition of mycelium growth measured over 5 days", "conditions": "120 h"}, "[18]": {"system": "Botrytis cinerea", "assay": "Antifungal activity against highly fenhexamid-resistant Botrytis cinerea 520b assessed as inhibition of mycelium growth measured over 5 days", "conditions": "120 h"}, "[19]": {"system": "Botrytis cinerea", "assay": "Antifungal activity against moderately to slightly fenhexamid-resistant Botrytis cinerea 05-1.27 assessed as inhibition of mycelium growth measured over 5 days", "conditions": "05-1.27, 120 h"}, "[20]": {"system": "Botrytis cinerea", "assay": "Antifungal activity against moderately to slightly fenhexamid-resistant Botrytis cinerea 202 assessed as inhibition of mycelium growth measured over 5 days", "conditions": "Botrytis cinerea, 202, 120 h"}, "[21]": {"system": "Botrytis cinerea", "assay": "Antifungal activity against moderately to slightly fenhexamid-resistant Botrytis cinerea 452 assessed as inhibition of mycelium growth measured over 5 days", "conditions": "Botrytis cinerea, 452, 120 h"}, "[22]": {"system": "Botrytis cinerea", "assay": "Antifungal activity against moderately to slightly fenhexamid-resistant Botrytis cinerea 454 assessed as inhibition of mycelium growth measured over 5 days", "conditions": "Botrytis cinerea, 454, 120 h"}, "[23]": {"system": "Botrytis cinerea", "assay": "Antifungal activity against Botrytis cinerea 1837 expressing erg27 HydR3+ alleles assessed as appearance of dense mycelium up to 20 ug/ml", "how_it_was_run": "(§1)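 Spores of parental strains were spread on YSS (synthetic complete) medium containing fenhexamid at several concentrations, without hygromycin B. Growth was scored after 7 days at 21°C.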"}, "[24]": {"system": "Botrytis cinerea", "assay": "Antifungal activity against Botrytis cinerea 223b expressing erg27 HydR3+ alleles assessed as appearance of dense mycelium up to 20 ug/ml", "how_it_was_run": "as §1"}, "[25]": {"system": "Botrytis cinerea", "assay": "Antifungal activity against Botrytis cinerea 286 harboring TELerg S336C mutant at 1 ug/ml relative to wild-type", "how_it_was_run": "(§2)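 In the dominance test, the recipient strains 453b and 286 were transformed with different erg27 alleles. Spores of the transformants were grown on YSS medium containing fenhexamid at different concentrations and 50 µg ml–1 hygromycin B. Parental strains were grown without hygromycin. Growth was scored after 7 days at 21°C.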"}, "[26]": {"system": "Botrytis cinerea", "assay": "Antifungal activity against Botrytis cinerea 286 harboring TELerg S336C mutant at 2 ug/ml relative to wild-type", "how_it_was_run": "as §2"}, "[27]": {"system": "Botrytis cinerea", "assay": "Antifungal activity against HydR3 deficient Botrytis cinerea 453 harboring TELerg N369D mutant at 5 ug/ml relative to wild-type", "how_it_was_run": "as §2"}, "[28]": {"system": "Botrytis cinerea", "assay": "Antifungal activity against HydR3 deficient Botrytis cinerea 453 harboring TELerg F412I mutant at 10 ug/ml relative to wild-type", "how_it_was_run": "as §2"}, "[29]": {"system": "Botrytis cinerea", "assay": "Antifungal activity against Botrytis cinerea 286 harboring TELerg S336C mutant at 10 ug/ml relative to wild-type", "how_it_was_run": "as §2"}, "[30]": {"system": "Botrytis cinerea", "assay": "Antifungal activity against fenhexamid-senistive Botrytis cinerea SAS56 assessed as inhibition of germ tube elongation after 24 hrs", "conditions": "SAS56, 24 h"}, "[31]": {"system": "Botrytis cinerea", "assay": "Antifungal activity against fenhexamid-senistive Botrytis cinerea SAS405 assessed as inhibition of germ tube elongation after 24 hrs", "conditions": "SAS405, 24 h"}, "[32]": {"system": "Botrytis cinerea", "assay": "Antifungal activity against highly fenhexamid-resistant Botrytis cinerea 1837 assessed as inhibition of germ tube elongation after 24 hrs", "conditions": "Botrytis cinerea, 1837, 24 h"}, "[33]": {"system": "Botrytis cinerea", "assay": "Antifungal activity against highly fenhexamid-resistant Botrytis cinerea 05-221 assessed as inhibition of germ tube elongation after 24 hrs", "conditions": "05-221, 24 h"}, "[34]": {"system": "Botrytis cinerea", "assay": "Antifungal activity against highly fenhexamid-resistant Botrytis cinerea 179 assessed as inhibition of germ tube elongation after 24 hrs", "conditions": "Botrytis cinerea, 179, 24 h"}, "[35]": {"system": "Botrytis cinerea", "assay": "Antifungal activity against highly fenhexamid-resistant Botrytis cinerea 264 assessed as inhibition of germ tube elongation after 24 hrs", "conditions": "Botrytis cinerea, 264, 24 h"}, "[36]": {"system": "Botrytis cinerea", "assay": "Antifungal activity against highly fenhexamid-resistant Botrytis cinerea 312 assessed as inhibition of germ tube elongation after 24 hrs", "conditions": "Botrytis cinerea, 312, 24 h"}, "[37]": {"system": "Botrytis cinerea", "assay": "Antifungal activity against highly fenhexamid-resistant Botrytis cinerea 379a assessed as inhibition of germ tube elongation after 24 hrs"}, "[38]": {"system": "Botrytis cinerea", "assay": "Antifungal activity against highly fenhexamid-resistant Botrytis cinerea 440b assessed as inhibition of germ tube elongation after 24 hrs"}, "[39]": {"system": "Botrytis cinerea", "assay": "Antifungal activity against highly fenhexamid-resistant Botrytis cinerea 506b assessed as inhibition of germ tube elongation after 24 hrs"}, "[40]": {"system": "Botrytis cinerea", "assay": "Antifungal activity against highly fenhexamid-resistant Botrytis cinerea 520a assessed as inhibition of germ tube elongation after 24 hrs"}, "[41]": {"system": "Botrytis cinerea", "assay": "Antifungal activity against highly fenhexamid-resistant Botrytis cinerea 520b assessed as inhibition of germ tube elongation after 24 hrs"}, "[42]": {"system": "Botrytis cinerea", "assay": "Antifungal activity against highly fenhexamid-resistant Botrytis cinerea MK3-1 assessed as inhibition of germ tube elongation after 24 hrs", "conditions": "MK3-1, 24 h"}, "[43]": {"system": "Botrytis cinerea", "assay": "Antifungal activity against highly fenhexamid-resistant Botrytis cinerea MK3-31 assessed as inhibition of germ tube elongation after 24 hrs", "conditions": "MK3-31, 24 h"}}, "note": "Active and inactive are the calls of the source. No cut-off for these calls is given here.", "data": [{"smiles": "CC1(C(=O)Nc2ccc(O)c(Cl)c2Cl)CCCCC1", "note": "[FENHEXAMID]", "values": [{"measurement": "EC50", "setting": "[1]", "result": "> 5", "unit": "µg/mL"}, {"measurement": "EC50", "setting": "[2]", "result": "> 5", "unit": "µg/mL"}, {"measurement": "EC50", "setting": "[3]", "result": "> 5", "unit": "µg/mL"}, {"measurement": "EC50", "setting": "[4]", "result": 2, "unit": "µg/mL"}, {"measurement": "EC50", "setting": "[5]", "result": 2, "unit": "µg/mL"}, {"measurement": "EC50", "setting": "[6]", "result": 0.5, "unit": "µg/mL"}, {"measurement": "EC50", "setting": "[7]", "result": 3, "unit": "µg/mL"}, {"measurement": "EC50", "setting": "[8]", "result": 2, "unit": "µg/mL"}, {"measurement": "EC50", "setting": "[9]", "result": "> 10", "unit": "µg/mL"}, {"measurement": "EC50", "setting": "[10]", "result": "> 10", "unit": "µg/mL"}, {"measurement": "EC50", "setting": "[11]", "result": "> 10", "unit": "µg/mL"}, {"measurement": "EC50", "setting": "[12]", "result": "> 10", "unit": "µg/mL"}, {"measurement": "EC50", "setting": "[13]", "result": "> 10", "unit": "µg/mL"}, {"measurement": "EC50", "setting": "[14]", "result": "> 10", "unit": "µg/mL"}, {"measurement": "EC50", "setting": "[15]", "result": "> 10", "unit": "µg/mL"}, {"measurement": "EC50", "setting": "[16]", "result": "> 10", "unit": "µg/mL"}, {"measurement": "EC50", "setting": "[17]", "result": 3, "unit": "µg/mL"}, {"measurement": "EC50", "setting": "[18]", "result": 3, "unit": "µg/mL"}, {"measurement": "EC50", "setting": "[19]", "result": 0.2, "unit": "µg/mL"}, {"measurement": "EC50", "setting": "[20]", "result": "< 0.3", "unit": "µg/mL"}, {"measurement": "EC50", "setting": "[21]", "result": 1.5, "unit": "µg/mL"}, {"measurement": "EC50", "setting": "[22]", "result": "< 0.3", "unit": "µg/mL"}, {"measurement": "Activity", "setting": "[23]", "result": "inactive"}, {"measurement": "Activity", "setting": "[24]", "result": "inactive"}, {"measurement": "Activity", "setting": "[25]", "result": "inactive"}, {"measurement": "Activity", "setting": "[26]", "result": "inactive"}, {"measurement": "Activity", "setting": "[27]", "result": "inactive"}, {"measurement": "Activity", "setting": "[28]", "result": "inactive"}, {"measurement": "Activity", "setting": "[29]", "result": "inactive"}, {"measurement": "EC50", "setting": "[30]", "result": "< 0.1", "unit": "µg/mL"}, {"measurement": "EC50", "setting": "[31]", "result": "< 0.1", "unit": "µg/mL"}, {"measurement": "EC50", "setting": "[32]", "result": "> 10", "unit": "µg/mL"}, {"measurement": "EC50", "setting": "[33]", "result": "> 10", "unit": "µg/mL"}, {"measurement": "EC50", "setting": "[34]", "result": "> 10", "unit": "µg/mL"}, {"measurement": "EC50", "setting": "[35]", "result": "> 10", "unit": "µg/mL"}, {"measurement": "EC50", "setting": "[36]", "result": "> 10", "unit": "µg/mL"}, {"measurement": "EC50", "setting": "[37]", "result": "> 10", "unit": "µg/mL"}, {"measurement": "EC50", "setting": "[38]", "result": "> 10", "unit": "µg/mL"}, {"measurement": "EC50", "setting": "[39]", "result": "> 10", "unit": "µg/mL"}, {"measurement": "EC50", "setting": "[40]", "result": 10, "unit": "µg/mL"}, {"measurement": "EC50", "setting": "[41]", "result": 8, "unit": "µg/mL"}, {"measurement": "EC50", "setting": "[42]", "result": "> 5", "unit": "µg/mL"}, {"measurement": "EC50", "setting": "[43]", "result": "> 5", "unit": "µg/mL"}]}]}
